pIC50: −log10 of the molar value. Values belong to the molecule of their own block, whether it stands above or below them. Active and inactive are the calls of the source. The rule behind the calls is not given here.
Experiments:
[1] = molecular target: T1, Signal transducer and activator of transcription 3 (Homo sapiens, UniProt P40763); test: Inhibition of Stat3 activity in human U251MG cells assessed as phosphorylated Stat3 level at 5 uM after 0.5 to 24 hrs by immunoblot analysis; assay type: cell-based; conditions: U-251
T1 sequence (P40763 whole entry): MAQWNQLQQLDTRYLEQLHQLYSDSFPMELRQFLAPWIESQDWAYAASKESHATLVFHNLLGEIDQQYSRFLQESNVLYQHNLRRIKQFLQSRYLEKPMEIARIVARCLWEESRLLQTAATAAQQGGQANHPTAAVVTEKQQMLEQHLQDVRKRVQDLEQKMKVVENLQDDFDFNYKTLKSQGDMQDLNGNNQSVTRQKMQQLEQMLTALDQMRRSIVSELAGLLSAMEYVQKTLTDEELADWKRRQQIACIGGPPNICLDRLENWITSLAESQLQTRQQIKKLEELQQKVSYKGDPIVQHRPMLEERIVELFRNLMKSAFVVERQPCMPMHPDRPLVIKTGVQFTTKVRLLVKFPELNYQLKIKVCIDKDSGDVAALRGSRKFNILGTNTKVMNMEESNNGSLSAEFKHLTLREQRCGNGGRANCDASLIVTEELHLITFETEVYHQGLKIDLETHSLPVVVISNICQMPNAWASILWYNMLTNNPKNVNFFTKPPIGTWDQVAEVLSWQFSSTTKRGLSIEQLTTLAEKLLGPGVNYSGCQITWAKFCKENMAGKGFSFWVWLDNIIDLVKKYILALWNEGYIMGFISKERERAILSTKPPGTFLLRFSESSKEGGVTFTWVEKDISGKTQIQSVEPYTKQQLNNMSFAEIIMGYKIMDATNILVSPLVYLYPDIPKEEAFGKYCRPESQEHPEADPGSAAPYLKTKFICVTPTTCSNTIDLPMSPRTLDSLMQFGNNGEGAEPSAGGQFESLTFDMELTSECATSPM
Procedure, shortened: (§1)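 U251MG cells treated with 5 μM compound for 0–24 h, or with 0–5 μM for 2 h. Whole-cell lysates immunoblotted for pStat3, Stat3, GAPDH. Control was 0.025% DMSO-treated cells.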

[2] = molecular target: Signal transducer and activator of transcription 3 (Mus musculus) (UniProt P42227); test: Inhibition of Stat3 dimer DNA binding activity in mouse NIH3T3/vSrc nuclear extract at 5 uM preincubated for 30 mins followed by addition of radiolabeled probe hSIE for 30 mins by EMSA
Chain of Signal transducer and activator of transcription 3 (Mus musculus) (P42227 whole entry): as the sequence (P40763 whole entry) above, with E760D counted along it

[3] = molecular target: T1, Signal transducer and activator of transcription 3; conditions: U-251, 5 uM
[4] = test system: U-251; test: Antiproliferative activity against human U251MG cells at 5 uM for 72 hrs by cyquant assay; assay type: functional
Procedure, shortened: (§2)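 CyQuant proliferation assay after 72 h compound exposure of cultured cells; relative viability normalized to DMSO-treated control; IC50 values derived. Glioma lines grown in RPMI or DMEM with 10% FBS and 1% nonessential amino acids.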

[5] = Cytotoxicity against mouse NIH/3T3 cells after 72 hrs by cyquant cells; assay type: cell-based; conditions: NIH3T3, 72 h; procedure, shortened: as §2
[6] = molecular target: T2, Signal transducer and activator of transcription 1/ 3 (Mus musculus) (UniProt P42227+P42225); conditions: NIH3T3, 5 uM
[7] = molecular target: Signal transducer and activator of transcription 3 (Mus musculus) (UniProt P42227); conditions: NIH3T3, 5 uM
[8] = Antiproliferative activity against human U251MG cells for 72 hrs by cyquant assay; assay type: functional, cell-based; conditions: U-251, 72 h; procedure, shortened: as §2
[9] = molecular target: T1, Signal transducer and activator of transcription 3; test: Inhibition of Stat3 activity in human U251MG cells assessed as phosphorylated Stat3 level after 2 hrs by immunoblot analysis; assay type: cell-based; conditions: U-251; procedure, shortened: as §1
[10] = molecular target: T3, Signal transducer and activator of transcription 1 (Mus musculus) (UniProt P42225); test: Inhibition of Stat1 dimer DNA binding activity in EGF-stimulated mouse NIH3T3 nuclear extract expressing human EGFR at 5 uM preincubated for 30 mins followed by addition of radiolabeled probe hSIE for 30 mins by EMSA
T3 sequence (whole entry): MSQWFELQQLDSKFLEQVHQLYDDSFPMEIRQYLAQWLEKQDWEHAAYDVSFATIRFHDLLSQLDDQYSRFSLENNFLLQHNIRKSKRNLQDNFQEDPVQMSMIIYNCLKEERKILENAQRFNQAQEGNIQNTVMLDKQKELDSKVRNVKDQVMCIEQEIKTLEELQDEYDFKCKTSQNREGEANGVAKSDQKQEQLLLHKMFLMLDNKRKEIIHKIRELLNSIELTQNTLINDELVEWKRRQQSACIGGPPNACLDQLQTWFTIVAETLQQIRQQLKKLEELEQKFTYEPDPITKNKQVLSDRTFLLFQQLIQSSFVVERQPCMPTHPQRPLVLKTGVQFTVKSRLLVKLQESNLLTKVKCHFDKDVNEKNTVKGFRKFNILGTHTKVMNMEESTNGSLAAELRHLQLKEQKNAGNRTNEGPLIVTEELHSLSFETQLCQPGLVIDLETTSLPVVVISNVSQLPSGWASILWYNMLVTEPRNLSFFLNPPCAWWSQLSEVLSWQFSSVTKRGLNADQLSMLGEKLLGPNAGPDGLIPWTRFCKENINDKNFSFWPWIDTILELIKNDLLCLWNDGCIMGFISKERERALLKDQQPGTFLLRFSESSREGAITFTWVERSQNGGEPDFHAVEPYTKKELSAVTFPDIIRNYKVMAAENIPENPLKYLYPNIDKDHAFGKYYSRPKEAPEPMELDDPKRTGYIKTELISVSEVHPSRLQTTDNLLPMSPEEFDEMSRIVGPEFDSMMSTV

[11] = test system: U-251; test: Effect on SOCS3 expression in human U251MG cells at 5 uM after 0.5 to 24 hrs by immunoblot analysis; assay type: functional, cell-based
Procedure, shortened: (§3)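 U251MG cells treated with 5 μM compound for 0–24 h; whole-cell lysates of equal total protein immunoblotted. Controls were 0.025% DMSO-treated cells. Representative of 2–4 independent determinations.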

[12] = test system: SF-295; test: Antiproliferative activity against human SF295 cells at 5 uM for 72 hrs by cyquant assay; assay type: functional, cell-based
[13] = molecular target: T1, Signal transducer and activator of transcription 3; test: Inhibition of orthovandate-induced Stat3 phosphorylation in human U251MG cells at 5 uM for 3 hrs by immunoblot analysis in presence of 10 to 300 uM orthovandate; assay type: cell-based; conditions: U-251
Procedure, shortened: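 U251MG cells treated with 5 μM compound for 3 h without or with 10–300 μM Na3VO4. Whole-cell lysates of equal total protein immunoblotted for pStat3 and Stat3. Controls were 0.025% DMSO. Representative of 2–4 determinations.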

[14] = Cytotoxicity against mouse NIH/3T3 cells at 5uM after 72 hrs by cyquant cells; assay type: cell-based; conditions: nih3t3, 72 h; procedure, shortened: as §2
[15] = test system: NIH3T3; test: Inhibition of Stat5 dimer DNA binding activity in EGF-stimulated mouse NIH3T3 nuclear extract expressing human EGFR at 5 uM preincubated for 30 mins followed by addition of radiolabeled probe MGFe for 30 mins by EMSA; assay type: cell-free
[16] = molecular target: Mitogen-activated protein kinase 1 and 3 (ERK2 and ERK1) (Mus musculus) (UniProt P63085+Q63844); test: Modulation of EGF-induced Erk1/2 phosphorylation in mouse NIH3T3 cells expressing human EGFR at 5 uM preincubated for 3 hrs followed by stimulation with 1 ug/ml EGF for 12 mins by immunoblot analysis; assay type: cell-based
Chain of Mitogen-activated protein kinase 1 and 3 (ERK2 and ERK1) (Mus musculus) (P63085 whole entry, looked up): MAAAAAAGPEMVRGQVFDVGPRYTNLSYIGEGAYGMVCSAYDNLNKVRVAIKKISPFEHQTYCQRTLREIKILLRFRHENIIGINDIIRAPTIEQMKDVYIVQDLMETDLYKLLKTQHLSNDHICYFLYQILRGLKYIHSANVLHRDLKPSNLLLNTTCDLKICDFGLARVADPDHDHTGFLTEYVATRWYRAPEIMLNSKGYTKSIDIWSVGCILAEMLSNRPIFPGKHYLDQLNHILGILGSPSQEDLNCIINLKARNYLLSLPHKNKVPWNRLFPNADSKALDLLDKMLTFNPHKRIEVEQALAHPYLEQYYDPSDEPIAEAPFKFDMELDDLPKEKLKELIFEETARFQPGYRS
Chain of Mitogen-activated protein kinase 1 and 3 (ERK2 and ERK1) (Mus musculus) (Q63844 whole entry, looked up): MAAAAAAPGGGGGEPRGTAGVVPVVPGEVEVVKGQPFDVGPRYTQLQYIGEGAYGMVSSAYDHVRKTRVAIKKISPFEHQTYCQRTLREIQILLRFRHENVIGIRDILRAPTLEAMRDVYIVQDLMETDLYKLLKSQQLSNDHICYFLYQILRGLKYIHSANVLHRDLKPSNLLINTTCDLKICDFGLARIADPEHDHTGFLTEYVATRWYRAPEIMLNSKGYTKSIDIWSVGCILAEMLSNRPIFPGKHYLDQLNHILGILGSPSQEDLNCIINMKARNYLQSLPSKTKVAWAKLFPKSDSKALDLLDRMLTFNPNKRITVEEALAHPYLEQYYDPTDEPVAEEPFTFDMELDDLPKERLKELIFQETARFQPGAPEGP
Procedure, shortened: (§4)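 NIH3T3/hEGFR fibroblasts pretreated with or without 5 μM compound for 3 h, then stimulated with 1 μg/ml EGF for 12 min. Whole-cell lysates of equal total protein immunoblotted for phospho and total Stat3, Stat1, Stat5, Erk1/2. Controls were 0.025% DMSO-treated cells. Representative of 2–4 independent determinations.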

[17] = Antiproliferative activity against human U373MG cells for 72 hrs by cyquant assay; assay type: functional, cell-based, U-373MG ATCC; conditions: U373 MG; procedure, shortened: as §2
[18] = molecular target: T2, Signal transducer and activator of transcription 1/ 3 (Mus musculus); test: Inhibition of Stat1:Stat3 dimer DNA binding activity in EGF-stimulated mouse NIH3T3 nuclear extract expressing human EGFR assessed as residual activity at 5 uM preincubated for 30 mins followed by addition of radiolabeled probe hSIE for 30 mins by EMSA; assay type: cell-free
[19] = molecular target: RAC-alpha serine/threonine-protein kinase (Homo sapiens) (UniProt P31749); test: Modulation of Akt phosphorylation in human U251MG cells at 5 uM after 0.5 to 24 hrs by immunoblot analysis; assay type: cell-based; conditions: U-251; procedure, shortened: as §3
Chain of RAC-alpha serine/threonine-protein kinase (Homo sapiens) (P31749 whole entry): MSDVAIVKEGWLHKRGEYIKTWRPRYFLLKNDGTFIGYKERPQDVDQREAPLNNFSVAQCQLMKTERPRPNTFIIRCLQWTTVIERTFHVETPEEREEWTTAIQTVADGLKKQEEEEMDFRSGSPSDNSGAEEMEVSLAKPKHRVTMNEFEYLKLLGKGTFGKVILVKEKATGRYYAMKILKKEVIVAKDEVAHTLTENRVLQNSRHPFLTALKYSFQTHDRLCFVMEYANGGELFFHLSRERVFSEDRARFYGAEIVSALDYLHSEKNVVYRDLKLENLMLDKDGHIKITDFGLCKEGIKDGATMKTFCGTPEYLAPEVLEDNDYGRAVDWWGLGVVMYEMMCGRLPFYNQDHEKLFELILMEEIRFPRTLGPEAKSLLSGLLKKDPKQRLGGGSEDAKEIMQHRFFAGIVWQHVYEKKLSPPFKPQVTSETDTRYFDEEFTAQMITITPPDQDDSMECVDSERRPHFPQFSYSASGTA

[20] = molecular target: T1, Signal transducer and activator of transcription 3; test: Inhibition of Stat3 activity in human U251MG cells assessed as phosphorylated Stat3 level at 5 uM by immunoblot analysis; assay type: cell-based; conditions: U-251, TDE = time-dependent effect
[21] = test system: MDA-MB-231; test: Antiproliferative activity against human MDA-MB-231 cells for 72 hrs by cyquant assay; assay type: functional, cell-based; conditions: MDA-MB-231, 72 h; procedure, shortened: as §2
[22] = molecular target: T3, Signal transducer and activator of transcription 1 (Mus musculus); test: Inhibition of Stat1 dimer DNA binding activity in EGF-stimulated mouse NIH3T3 nuclear extract expressing human EGFR assessed as residual activity at 5 uM preincubated for 30 mins followed by addition of radiolabeled probe hSIE for 30 mins by EMSA
[23] = test system: MDA-MB-231; test: Antiproliferative activity against human MDA-MB-231 cells at 5 uM for 72 hrs by cyquant assay; assay type: functional, cell-based
[24] = molecular target: Mitogen-activated protein kinase; ERK1/ERK2 (Homo sapiens) (UniProt P27361+P28482); test: Modulation of Erk1/2 phosphorylation in human U251MG cells at 5 uM after 0.5 to 24 hrs by immunoblot analysis; assay type: cell-based; conditions: U-251
Chain of Mitogen-activated protein kinase; ERK1/ERK2 (Homo sapiens) (P27361 whole entry, looked up): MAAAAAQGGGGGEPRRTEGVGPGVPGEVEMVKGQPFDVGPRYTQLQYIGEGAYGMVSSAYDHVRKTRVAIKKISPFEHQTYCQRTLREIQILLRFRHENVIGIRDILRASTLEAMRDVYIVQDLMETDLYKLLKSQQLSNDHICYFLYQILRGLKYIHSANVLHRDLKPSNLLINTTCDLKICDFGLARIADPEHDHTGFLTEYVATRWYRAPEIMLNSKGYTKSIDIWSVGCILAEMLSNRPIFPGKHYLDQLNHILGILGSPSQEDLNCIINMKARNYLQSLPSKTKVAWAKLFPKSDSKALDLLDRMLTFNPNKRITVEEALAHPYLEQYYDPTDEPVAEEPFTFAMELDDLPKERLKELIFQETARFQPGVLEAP
Chain of Mitogen-activated protein kinase; ERK1/ERK2 (Homo sapiens) (P28482 whole entry, looked up): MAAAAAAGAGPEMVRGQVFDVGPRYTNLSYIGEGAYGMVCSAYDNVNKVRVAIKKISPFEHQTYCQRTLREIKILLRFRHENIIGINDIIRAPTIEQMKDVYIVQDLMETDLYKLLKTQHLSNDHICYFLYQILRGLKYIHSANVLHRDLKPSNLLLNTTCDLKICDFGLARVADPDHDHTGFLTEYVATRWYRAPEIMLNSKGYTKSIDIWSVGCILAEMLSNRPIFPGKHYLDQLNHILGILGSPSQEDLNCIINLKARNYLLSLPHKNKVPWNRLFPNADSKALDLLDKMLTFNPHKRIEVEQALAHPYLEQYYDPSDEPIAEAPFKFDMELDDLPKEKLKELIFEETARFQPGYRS
Procedure, shortened: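 U251MG glioma cells (RPMI or DMEM, 10% FBS, 1% nonessential amino acids) treated with 5 μM compound for 0–24 h; 0.025% DMSO control. Whole-cell lysates of equal total protein immunoblotted for pErk1/2, Erk1/2, pJAK2 and JAK2 with β-actin or GAPDH loading controls. Representative of 2–4 independent determinations.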

[25] = test system: U-251; test: Effect on PTP1B expression in human U251MG cells at 5 uM after 0.5 to 24 hrs by immunoblot analysis; assay type: functional, cell-based; procedure, shortened: as §3
[26] = molecular target: T3, Signal transducer and activator of transcription 1 (Mus musculus); test: Modulation of EGF-induced Stat1 phosphorylation in mouse NIH3T3 cells expressing human EGFR at 5 uM preincubated for 3 hrs followed by stimulation with 1 ug/ml EGF for 12 mins by immunoblot analysis; assay type: cell-based
Procedure, shortened: (§5)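 Whole-cell lysates of equal total protein from NIH3T3/hEGFR fibroblasts, pretreated with or without 5 μM compound (control 0.025% DMSO) for 3 h, then stimulated with 1 μg/ml EGF for 12 min. SDS-PAGE immunoblotting for pStat1/Stat1 and pStat5/Stat5 with β-actin or GAPDH loading controls. Representative of 2–4 independent determinations.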

[27] = test system: NIH3T3; test: Modulation of EGF-induced Stat5 phosphorylation in mouse NIH3T3 cells expressing human EGFR at 5 uM preincubated for 3 hrs followed by stimulation with 1 ug/ml EGF for 12 mins by immunoblot analysis; assay type: cell-based; procedure, shortened: as §5
[28] = Antiproliferative activity against human SF295 cells for 72 hrs by cyquant assay; assay type: functional, cell-based; conditions: SF-295, 72 h; procedure, shortened: as §2
[29] = molecular target: Signal transducer and activator of transcription 3 (Mus musculus) (UniProt P42227); test: Inhibition of EGF-induced Stat3 phosphorylation in mouse NIH3T3 cells expressing human EGFR at 5 uM preincubated for 3 hrs followed by stimulation with 1 ug/ml EGF for 12 mins by immunoblot analysis; assay type: cell-based; procedure, shortened: as §4
[30] = molecular target: Signal transducer and activator of transcription 3 (Mus musculus) (UniProt P42227); test: Inhibition of Stat3 dimer DNA binding activity in EGF-stimulated mouse NIH3T3 nuclear extract expressing human EGFR assessed as residual activity at 5 uM preincubated for 30 mins followed by addition of radiolabeled probe hSIE for 30 mins by EMSA

- inhibition [1]: Active
- inhibition [2]: Active
SMILES: CCC(C)C(=O)OCC1=C2/C(=C\[C@@]3(C)CC[C@](O)(O3)[C@H](C)C[C@@H]2O)OC1=O (stereo partly specified)

- inhibition [3]: inactive
- inhibition [6]: Active
- inhibition [7]: Active
- inhibition [9]: Dose-dependent effect
- inhibition [2]: Active
- inhibition [10]: Active
SMILES: CC(C)=CCC/C(C)=C/C(=O)OCC1=C2/C(=C\[C@@]3(C)CC[C@](O)(O3)[C@H](C)C[C@@H]2O)OC1=O
- inhibition [4]: Active
- pIC50 [5]: < 5.30
- pIC50 [8]: 6.00

- inhibition [13]: Active
- inhibition [15]: inactive
- inhibition [16]: inactive
- Activity [18]: 61%
- Activity [19]: inactive
- inhibition [20]: tde
- pIC50 [21]: 5.13
- Activity [22]: 60%
- Activity [24]: inactive
- inhibition [26]: inactive
- inhibition [2]: Active
- inhibition [10]: inactive
- inhibition [29]: Active
- Activity [30]: 47%
SMILES: C/C=C(/C)C(=O)O[C@H]1C[C@@H](C)[C@]2(O)CC[C@](C)(/C=C3/OC(=O)C(COC(C)=O)=C31)O2
- Activity [11]: inactive
- inhibition [12]: Active
- inhibition [4]: Active
- Activity [14]: Toxic
- pIC50 [5]: 4.93
- pIC50 [17]: 4.98
- pIC50 [8]: 5.48
- inhibition [23]: Active
- Activity [25]: inactive
- inhibition [27]: inactive
- pIC50 [28]: 5.07

Source: ChEMBL document CHEMBL3627612, “Hirsutinolide Series Inhibit Stat3 Activity, Alter GCN1, MAP1B, Hsp105, G6PD, Vimentin, TrxR1, and Importin α-2 Expression, and Induce Antitumor Effects against Human Glioma” (J Med Chem, 2015)
